# Laboratory results published in ChEMBL document CHEMBL4033682, “Discovery of indolin-2-one derivatives as potent PAK4 inhibitors: Structure-activity relationship analysis, biological evaluation and molecular docking study” (Bioorg Med Chem, 2017).
# Calls of active or inactive are those of the source. The rule behind the calls is not given here.
# What was measured:
# HT-1080 = assay: Growth inhibition of human HT1080 cells after 72 hrs by CCK8 assay; assay type: functional, cell-based; details: HT-1080, 72 h
# Method in brief: (§1)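 Cells seeded in 96-well plates and exposed to various compound concentrations on the seeding day, cultured 72 h at 37 °C. Proliferation read by CCK-8.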
# MCF7 = assay: Growth inhibition of human MCF7 cells after 72 hrs by CCK8 assay; assay type: functional, cell-based; details: MCF7, 72 h; method in brief: as §1
# A549 [1] = assay: Growth inhibition of human A549 cells after 72 hrs by CCK8 assay; assay type: functional, cell-based; details: A549, 72 h; method in brief: as §1
# [2] = target: T1, Serine/threonine-protein kinase PAK 4 (Homo sapiens, UniProt O96013); assay: Inhibition of PAK4 (unknown origin) using substrate S2 after 60 mins by HTRF assay
# Target sequence in this assay (O96013 whole entry): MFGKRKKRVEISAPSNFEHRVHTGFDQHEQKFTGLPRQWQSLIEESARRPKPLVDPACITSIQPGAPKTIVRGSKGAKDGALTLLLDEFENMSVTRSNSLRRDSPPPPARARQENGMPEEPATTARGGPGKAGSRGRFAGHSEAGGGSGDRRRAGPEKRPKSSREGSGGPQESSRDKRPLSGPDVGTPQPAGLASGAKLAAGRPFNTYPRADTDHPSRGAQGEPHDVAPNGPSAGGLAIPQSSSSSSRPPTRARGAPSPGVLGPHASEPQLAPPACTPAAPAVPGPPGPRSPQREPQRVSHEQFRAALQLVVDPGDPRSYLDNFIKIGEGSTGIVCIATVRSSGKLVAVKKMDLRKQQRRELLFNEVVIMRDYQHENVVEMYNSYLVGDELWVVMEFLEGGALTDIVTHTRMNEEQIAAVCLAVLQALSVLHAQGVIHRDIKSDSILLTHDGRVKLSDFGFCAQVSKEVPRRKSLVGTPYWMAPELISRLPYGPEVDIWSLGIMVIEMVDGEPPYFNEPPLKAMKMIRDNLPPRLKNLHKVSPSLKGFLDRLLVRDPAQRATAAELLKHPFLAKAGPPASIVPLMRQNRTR
# A549 [3] = assay: Induction of apoptosis in human A549 cells assessed as late apoptotic cells at 5 uM after 72 hrs by Annexin-V/7AAD staining based flow cytometry (reference value: 2.95%); assay type: functional
# A549 [4] = assay: Cell cycle arrest in human A549 cells assessed as accumulation at G1 phase at 1 uM after 72 hrs by propidium iodide staining based flow cytometry (reference value: 44.99%); assay type: functional
# A549 [5] = assay: Induction of apoptosis in human A549 cells assessed as necrotic cells at 1 uM after 72 hrs by Annexin-V/7AAD staining based flow cytometry (reference value: 0.65%); assay type: functional
# A549 [6] = assay: Induction of apoptosis in human A549 cells assessed as late apoptotic cells at 1 uM after 72 hrs by Annexin-V/7AAD staining based flow cytometry (reference value: 2.95%); assay type: functional
# A549 [7] = assay: Cell cycle arrest in human A549 cells assessed as accumulation at G1 phase at 5 uM after 72 hrs by propidium iodide staining based flow cytometry (reference value: 44.99%); assay type: functional
# A549 [8] = assay: Induction of apoptosis in human A549 cells assessed as live cells at 5 uM after 72 hrs by Annexin-V/7AAD staining based flow cytometry (reference value: 93.98%); assay type: functional
# A549 [9] = assay: Induction of apoptosis in human A549 cells assessed as live cells at 1 uM after 72 hrs by Annexin-V/7AAD staining based flow cytometry (reference value: 93.98%); assay type: functional
# A549 [10] = assay: Anti-invasive activity against human A549 cells at 5 uM […] by crystal violet staining based matrigel invasion chamber assay; assay type: functional, cell-based
# A549 [11] = assay: Cell cycle arrest in human A549 cells assessed as accumulation at S phase at 5 uM after 72 hrs by propidium iodide staining based flow cytometry (reference value: 37.39%); assay type: functional
# A549 [12] = assay: Induction of apoptosis in human A549 cells assessed as early apoptotic cells at 5 uM after 72 hrs by Annexin-V/7AAD staining based flow cytometry (reference value: […]); assay type: functional
# A549 [13] = assay: Induction of apoptosis in human A549 cells assessed as early apoptotic cells at 1 uM after 72 hrs by Annexin-V/7AAD staining based flow cytometry (reference value: […]); assay type: functional
# [14] = target: T1, Serine/threonine-protein kinase PAK 4; assay: Inhibition of PAK4 in human A549 cells assessed as reduction in LIMK1 phosphorylation after 72 hrs by Western blot analysis; assay type: cell-based
# Target sequence in this assay (O96013 whole entry, looked up): as the sequence (O96013 whole entry) above
# A549 [15] = assay: Cell cycle arrest in human A549 cells assessed as accumulation at G2 phase at 5 uM after 72 hrs by propidium iodide staining based flow cytometry (reference value: 17.62%); assay type: functional
# A549 [16] = assay: Cell cycle arrest in human A549 cells assessed as accumulation at S phase at 1 uM after 72 hrs by propidium iodide staining based flow cytometry (reference value: 37.39%); assay type: functional
# A549 [17] = assay: Cell cycle arrest in human A549 cells assessed as accumulation at G2 phase at 1 uM after 72 hrs by propidium iodide staining based flow cytometry (reference value: 17.62%); assay type: functional
# A549 [18] = assay: Antimigratory activity against human A549 cells at 5 uM […] by crystal violet staining based transwell chamber assay; assay type: functional, cell-based
# A549 [19] = assay: Induction of apoptosis in human A549 cells assessed as necrotic cells at 5 uM after 72 hrs by Annexin-V/7AAD staining based flow cytometry (reference value: 0.65%); assay type: functional
# [20] = target: T1, Serine/threonine-protein kinase PAK 4; assay: Inhibition of PAK4 phosphorylation in human A549 cells after 2 hrs by Western blot analysis; assay type: cell-based
# Method in brief: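 A549 cells treated with indicated dose for 2 h, lysed in SDS sample buffer, resolved by 10% SDS-PAGE, transferred to nitrocellulose, probed for phospho-PAK4 and PAK4 (GAPDH loading control) with HRP-conjugated secondary antibodies, detected by enhanced chemiluminescence.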
# Target sequence in this assay (O96013 whole entry, looked up): as the sequence (O96013 whole entry) above
# [21] = target: T1, Serine/threonine-protein kinase PAK 4; assay: Inhibition of PAK4 in human A549 cells assessed as reduction in cofilin phosphorylation after 72 hrs by Western blot analysis; assay type: cell-based
# Target sequence in this assay (O96013 whole entry, looked up): as the sequence (O96013 whole entry) above
# A549 [22] = assay: Induction of apoptosis in human A549 cells after 72 hrs by Annexin-V/7AAD staining based flow cytometry; assay type: functional, cell-based
smiles,measurement,setting,value
O=C1Nc2ccc(C(=O)N[C@H](CO)c3ccccc3)cc2/C1=C/c1cnc[nH]1,IC50,HT-1080,7.9 µM
same,IC50,MCF7,10.8 µM
same,IC50,A549 [1],3.7 µM
O=C1Nc2cc(Cl)c(C(=O)N[C@H](CO)c3ccccc3)cc2/C1=C/c1ccc[nH]1,IC50,[2]; read-out: IC50,1.42 µM
O=C1Nc2ccc(C(=O)N[C@H](CO)c3ccccc3Cl)cc2/C1=C/c1ccc[nH]1,IC50,[2]; read-out: IC50,0.199 µM
O=C1Nc2ccc(C(=O)N[C@H](CO)Cc3ccccc3)cc2/C1=C/c1ccc[nH]1,IC50,[2]; read-out: IC50,0.304 µM
O=C1Nc2ccc(C(=O)N[C@@H](CO)c3ccccc3)cc2/C1=C/c1ccc[nH]1,IC50,[2]; read-out: IC50,3.38 µM
O=C1Nc2cc(Br)c(C(=O)N[C@H](CO)c3ccccc3)cc2/C1=C/c1ccc[nH]1,IC50,[2]; read-out: IC50,1.2 µM
Cn1cc(-c2cc3c(cc2C(=O)N[C@H](CO)c2ccccc2)/C(=C/c2ccc[nH]2)C(=O)N3)cn1,IC50,[2]; read-out: IC50,1.99 µM
O=C1Nc2ccc(C(=O)NCCCO)cc2/C1=C/c1ccc[nH]1,IC50,[2]; read-out: IC50,3.15 µM
O=C1Nc2ccc(C(=O)N[C@H](CCO)c3ccccc3)cc2/C1=C/c1ccc[nH]1,IC50,[2]; read-out: IC50,5.01 µM
O=C1Nc2ccc(C(=O)N[C@H](CO)c3ccc(F)cc3)cc2/C1=C/c1ccc[nH]1,IC50,[2]; read-out: IC50,0.054 µM
CC(C)[C@@H](CO)NC(=O)c1ccc2c(c1)/C(=C/c1ccc[nH]1)C(=O)N2,IC50,[2]; read-out: IC50,2.35 µM
CC(C)(C)[C@@H](CO)NC(=O)c1ccc2c(c1)/C(=C/c1ccc[nH]1)C(=O)N2,IC50,[2]; read-out: IC50,0.634 µM
O=C1Nc2ccc(C(=O)N[C@H](CO)c3ccccc3)cc2C1=Cc1ccccn1,IC50,[2]; read-out: IC50,> 10 µM
O=C1Nc2ccc(C(=O)NCCO)cc2/C1=C/c1ccc[nH]1,IC50,[2]; read-out: IC50,1.26 µM
Cc1cc(C)c(/C=C2\C(=O)Nc3ccc(C(=O)N[C@H](CO)c4ccccc4)cc32)[nH]1,Activity,A549 [3],33.22%
same,Activity,A549 [4],35.7%
same,IC50,HT-1080,6.77 µM
same,Activity,A549 [5],5.14%
same,Activity,A549 [6],15.46%
same,Activity,A549 [7],27.78%
same,Activity,A549 [8],26.23%
same,Activity,A549 [9],70.56%
same,Activity,A549 [10],Active
same,Activity,A549 [11],38.47%
same,Activity,A549 [12],32.18%
same,Activity,A549 [13],8.44%
same,inhibition,[14],Dose-dependent effect
same,Activity,A549 [15],33.75%
same,IC50,MCF7,2.11 µM
same,Activity,A549 [16],39.92%
same,Activity,A549 [17],24.37%
same,Activity,A549 [18],Active
same,IC50,A549 [1],0.83 µM
same,Activity,A549 [19],8.36%
same,inhibition,[20],Dose-dependent effect
same,inhibition,[21],Dose-dependent effect
same,IC50,[2]; read-out: IC50,0.027 µM
same,IC50,[2]; read-out: pIC50 (converted),0.0275 µM
same,Activity,A549 [22],Dose-dependent effect
N#Cc1cc2c(cc1C(=O)N[C@H](CO)c1ccccc1)/C(=C/c1ccc[nH]1)C(=O)N2,IC50,[2]; read-out: IC50,1.54 µM
O=C1Nc2ccc(C(=O)N[C@H](CO)c3ccccc3)cc2/C1=C/c1ccn[nH]1,IC50,[2]; read-out: IC50,0.379 µM
Cn1nccc1-c1cc2c(cc1C(=O)N[C@H](CO)c1ccccc1)/C(=C/c1ccc[nH]1)C(=O)N2,IC50,[2]; read-out: IC50,1.45 µM
O=C1Nc2ccc(C(=O)N[C@H](CO)c3ccccc3)cc2/C1=C/c1ccc[nH]1,IC50,HT-1080,0.98 µM
same,IC50,MCF7,6.56 µM
same,IC50,A549 [1],2.37 µM
same,IC50,[2]; read-out: IC50,0.022 µM
same,IC50,[2]; read-out: pIC50 (converted),0.0219 µM
O=C1Nc2ccc(C(=O)N[C@H](CO)c3ccc(Cl)cc3)cc2/C1=C/c1ccc[nH]1,IC50,[2]; read-out: IC50,0.391 µM
O=C1Nc2cc(F)c(C(=O)N[C@H](CO)c3ccccc3)cc2/C1=C/c1ccc[nH]1,IC50,[2]; read-out: IC50,0.718 µM
O=C1Nc2ccc(C(=O)N[C@H](CO)c3ccccc3)cc2/C1=C/c1cccs1,IC50,[2]; read-out: IC50,1.29 µM
O=C1Nc2ccc(C(=O)N[C@H](CO)c3ccccc3)cc2/C1=C/c1ccco1 (stereo in doubt),IC50,[2]; read-out: IC50,0.802 µM
O=C1Nc2ccc(C(=O)N[C@H](CO)c3ccccc3)cc2/C1=C/c1ncc[nH]1,IC50,[2]; read-out: IC50,0.281 µM
